pIC50: −log10 of the molar value. Values belong to the compound of their own block, whether it stands above or below them.
Legend:
[1] = Drug uptake in cytoplasm of human PC3 cells at 10 uM measured immediately by confocal fluorescence microscopic method; assay type: ADME
[2] = Drug uptake in nucleus of human PC3 cells at 10 uM measured immediately by confocal fluorescence microscopic method; assay type: ADME, cell-based
[3] = Drug uptake in golgi apparatus of human PC3 cells co-expressing RFP at 10 uM by confocal microscopic analysis; assay type: ADME
Procedure, shortened: (§1)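 Cells were transduced with BacMam baculovirus (50 particles/cell) for 16–24 h to express organelle-targeted RFP (Golgi, lysosomes, early/late endosomes, mitochondria, ER). After two phenol red-free DMEM rinses, 10 μM NBD-labelled compound was added, and red and green signals were imaged immediately by confocal microscopy.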

[4] = Drug uptake in lysosomes of human PC3 cells co-expressing RFP at 10 uM by confocal microscopic analysis; assay type: ADME, Lysosome; procedure, shortened: as §1
[5] = Drug uptake in early endosome of human PC3 cells co-expressing RFP at 10 uM by confocal microscopic analysis; assay type: ADME; procedure, shortened: as §1
[6] = Drug uptake in late endosome of human PC3 cells co-expressing RFP at 10 uM by confocal microscopic analysis; assay type: ADME; procedure, shortened: as §1
[7] = Drug uptake in mitochondria of human PC3 cells co-expressing RFP at 10 uM by confocal microscopic analysis; assay type: ADME; procedure, shortened: as §1
[8] = Drug uptake in endoplasmic reticulum of human PC3 cells co-expressing RFP at 10 uM by confocal microscopic analysis; assay type: ADME; procedure, shortened: as §1
[9] = Drug uptake in nucleus of human PC3 cells co-expressing RFP at 10 uM by confocal microscopic analysis; assay type: ADME, cell-based; procedure, shortened: as §1
[10] = (§2) Drug uptake in nucleus of human PC3/TJ191 cells co-expressing RFP at 10 uM by confocal microscopic analysis; assay type: ADME
[11] = Drug uptake in nuclear membrane of human PC3 cells co-expressing RFP at 10 uM by confocal microscopic analysis; assay type: ADME, cell membranes; procedure, shortened: as §1
[12] = Drug uptake in golgi apparatus of human PC3/TJ191 cells co-expressing RFP at 10 uM by confocal microscopic analysis; assay type: ADME
[13] = Drug uptake in lysosomes of human PC3/TJ191 cells co-expressing RFP at 10 uM by confocal microscopic analysis; assay type: ADME, Lysosome
[14] = Drug uptake in early endosome of human PC3/TJ191 cells co-expressing RFP at 10 uM by confocal microscopic analysis; assay type: ADME
[15] = Drug uptake in late endosome of human PC3/TJ191 cells co-expressing RFP at 10 uM by confocal microscopic analysis; assay type: ADME
[16] = Drug uptake in mitochondria of human PC3/TJ191 cells co-expressing RFP at 10 uM by confocal microscopic analysis; assay type: ADME
[17] = Drug uptake in endoplasmic reticulum of human PC3/TJ191 cells co-expressing RFP at 10 uM by confocal microscopic analysis; assay type: ADME
[18] = as §2; assay type: ADME; remark: listed apart in the source
[19] = Drug uptake in nuclear membrane of human PC3/TJ191 cells co-expressing RFP at 10 uM by confocal microscopic analysis; assay type: ADME, cell membranes
[20] = Drug uptake in cytoplasm of human CEM cells at 10 uM measured immediately by confocal fluorescence microscopic method; assay type: ADME
[21] = Drug uptake in cytoplasm of human HeLa cells at 10 uM measured immediately by confocal fluorescence microscopic method; assay type: ADME, cell-based
[22] = Drug uptake in nucleus of human CEM cells at 10 uM measured immediately by confocal fluorescence microscopic method; assay type: ADME, cell-based
[23] = Drug uptake in nucleus of human HeLa cells at 10 uM measured immediately by confocal fluorescence microscopic method; assay type: ADME, cell-based
[24] = Drug uptake in nucleus of human CEM cells at 10 uM measured after incubation by confocal fluorescence microscopic method; assay type: ADME, cell-based
[25] = Drug uptake in nucleus of human PC3 cells at 10 uM measured after incubation by confocal fluorescence microscopic method; assay type: ADME, cell-based
[26] = Drug uptake in nucleus of human HeLa cells at 10 uM measured after incubation by confocal fluorescence microscopic method; assay type: ADME, cell-based
MOLT-4 = assay: Cytotoxicity against human MOLT4 cells after 72 to 96 hrs by coulter counter method; assay type: functional, cell-based
Raji = assay: Cytotoxicity against human Raji cells after 72 to 96 hrs by coulter counter method; assay type: functional, cell-based
PC-3 = assay: Cytotoxicity against human PC3 cells after 72 to 96 hrs by coulter counter method
Huh-7 = assay: Cytotoxicity against human HuH7 cells after 72 to 96 hrs by coulter counter method; assay type: functional, cell-based
CAKI-1 = assay: Cytotoxicity against human Caki1 cells after 72 to 96 hrs by coulter counter method; assay type: functional, cell-based
[27] = Selectivity ratio of IC50 for human Raji cells to IC50 for human CEM cells; assay type: functional
HeLa [28] = assay: Selectivity ratio of IC50 for human HeLa cells to IC50 for human PC3 cells; assay type: functional
CCRF-CEM = assay: Cytotoxicity against human CEM cells after 72 to 96 hrs by coulter counter method
HeLa [29] = assay: Cytotoxicity against human HeLa cells after 72 to 96 hrs by coulter counter method; assay type: functional, cell-based

Drug uptake [1]: Active | Drug uptake [2]: Not Active | Drug uptake [3]: Not Active | Drug uptake [4]: Not Active | Drug uptake [5]: Not Active | Drug uptake [6]: Not Active | Drug uptake [7]: Active | Drug uptake [8]: Active | Drug uptake [9]: Active | Drug uptake [10]: Active | Drug uptake [11]: Active | Drug uptake [12]: Not Active | Drug uptake [13]: Not Active | Drug uptake [14]: Not Active | Drug uptake [15]: Not Active | Drug uptake [16]: Not Active | Drug uptake [17]: Active | Drug uptake [18]: Active | Drug uptake [19]: Active
SMILES: COC(=O)c1cc(CCCCCCCNc2ccc([N+](=O)[O-])c3nonc23)sc1N

Drug uptake [20]: Active | Drug uptake [1]: Active | Drug uptake [21]: Active | Drug uptake [22]: Not Active | Drug uptake [2]: Not Active | Drug uptake [23]: Not Active | Drug uptake [24]: Not Active | Drug uptake [25]: Not Active | Drug uptake [26]: Not Active
SMILES: COC(=O)c1cc(CCCCCCCNS(=O)(=O)c2cccc3c(N(C)C)cccc23)sc1N

SMILES: CCc1cc(C(=O)OC)c(N)s1
pIC50 (MOLT-4): 4.54 | pIC50 (Raji): < 3.60 | pIC50 (PC-3): 4.57 | pIC50 (Huh-7): 4.08 | pIC50 (CAKI-1): 4.04 | Ratio IC50 [27]: >1.4 | Ratio IC50 (HeLa [28]): 6.7

SMILES: CCCc1cc(C(=O)OC)c(N)s1
pIC50 (CCRF-CEM): 5.16 | pIC50 (MOLT-4): 5.68 | pIC50 (Raji): 3.98 | pIC50 (PC-3): 5.47 | pIC50 (Huh-7): 5.60 | pIC50 (CAKI-1): 5.27 | pIC50 (HeLa [29]): 4.21 | Ratio IC50 [27]: 16 | Ratio IC50 (HeLa [28]): 18
